# Measured values published in PubChem BioAssay AID623993 (Broad Institute, 2012).
# The source made the active and inactive calls.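 The calls were made as follows: active = inhibitor whose fitted half-maximal dose is at most twice the top valid tested dose; inconclusive = flat curve with partial inhibition, or poor fit; inactive = signal rising, flat near zero, or weaker potency.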
# Molecular target: PvdQ acyl-homoserine lactone acylase (Pseudomonas aeruginosa LESB58)
# Assay: inhibition of P. aeruginosa PvdQ enzyme – biochemical, 4-MU laurate fluorescence, dry powder, set 4, dose response (AID 623993)
# Details: purified PvdQ, 4-MU laurate hydrolysis fluorescence; for activity change, negative = inhibition: at 19.5 µM (top of the series)
# Method in brief: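 Material: purified P. aeruginosa PvdQ; amount: PvdQ enzyme at 0.02 µM final; medium: 50 mM Tris pH 8.0, 50 mM NaCl, 0.2 mM TCEP, Triton X-100; also added: 4-MU laurate substrate, 0.8 mM; incubation: 30 min preincubation plus 60 min reaction, room temperature; technique: fluorescence, ex 303–367 nm, em 440–460 nm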
"activity change, negative = inhibition",AC50 [µM],SMILES
,14.5,CN(C)CCCC(C#N)c1ccc(Cl)cc1 (stereo not given)
,0.53,COCCC(C#N)c1ccc(F)cc1 (stereo not given)
,0.14,N#Cc1cccc(C(C#N)c2ccc(F)cc2)n1 (stereo not given)
,7.07,COCCOCCC(C#N)c1ccc(Cl)cc1 (stereo not given)
inactive,,COCCNC(C#N)c1ccc(Cl)cc1 (stereo not given)
,15.2,N#CC(c1ccc(C(F)(F)F)c(Cl)n1)c1ccccc1OC(F)(F)F (stereo not given)
,0.786,N#CC(c1ccc(Cl)cc1)N1CCCC1 (stereo not given)
,0.412,CCCCC(C#N)c1ccc(Cl)cc1 (stereo not given)
,0.273,CN(C)CCCC(C#N)c1ccc(F)cc1 (stereo not given)
,0.177,COCCOCCC(C#N)c1ccc(F)cc1 (stereo not given)
,3.51,N#CC1c2ccc(Cl)cc2CCc2cccnc21 (stereo not given)
,< 0.003,N#CC(c1ccc(F)cc1)c1cccc(C(F)(F)F)n1 (stereo not given)
,0.00301,N#CC(c1ccc(Cl)cc1)c1ncccc1Cl (stereo not given)
,< 0.003,N#CC(c1cccc(C(F)(F)F)n1)c1ccc(Cl)cc1F (stereo not given)

# Continued, molecule first:
SMILES,"activity change, negative = inhibition",AC50 [µM]
CCCCC(C#N)c1ccccn1 (stereo not given),inactive,
N#CC(c1ccc(F)cc1)c1cccc(Cl)n1 (stereo not given),,0.108
N#CC(c1ccc(Cl)cc1)c1cccc(Cl)n1 (stereo not given),,0.0491
CCCCC(C#N)c1ccc(Cl)cn1 (stereo not given),,1.63
N#CC(c1ccc(Cl)cc1)c1cccc(C(F)(F)F)n1 (stereo not given),,0.0236
Clc1ccc(C(c2cccc(Cl)n2)c2nn[nH]n2)cc1 (stereo not given),inactive,
COCCC(C#N)c1ccc(Cl)cc1 (stereo not given),,3.47
CCCCC(C#N)c1ccc(F)cc1 (stereo not given),,0.412
N#CC(c1cccc(Cl)n1)c1ccc(Cl)cc1F (stereo not given),,0.00766
N#CC(c1ccc(Cl)cc1)c1ccccn1 (stereo not given),,0.212
CCCCC(c1ccc(Cl)cc1)c1nn[nH]n1 (stereo not given),,3.53
